This is an account of results in ChEMBL document CHEMBL4680238, “Novel octapeptide-DTX prodrugs targeting MMP-7 as effective agents for the treatment of colorectal cancer with lower systemic toxicity” (Eur J Med Chem, 2020).

Series [1] concerns HCT-116. Briefly: Antitumour activity against human HCT-116 cells xenografted in BALB/c nude mouse assessed as tumour growth inhibition at 5 mg/kg, ip administered once for every 7 days for 14 days relative to control. It is filed as functional. The following applies: HCT-116, ip, 336 h, time 14 day, read-out: TGI. Summed up: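 Male BALB/c nude mice received s.c. HCT116 cells (2 × 10^6 in 0.2 mL PBS). Once tumours reached 100-200 mm3, mice were randomized into groups of six. Dosing was ip, 0.1 mL/10 g, once every 7 days, in DMSO 0.5%/castor oil 5%/ethanol 5%/saline 89.5%; vehicle controls got solvent. Caliper volume V = L×W²×0.52 read every 2-3 days. Tumours excised and weighed on day 14.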
Background: Xenograft models place foreign cells or tissue in a host animal.

Series [2] in a line: Drug uptake in BALB/c nude mouse xenografted with human HCT-116 cells assessed as drug level in kidney at 5 mg/kg, iv measured up to 24 hrs by LC-MS/MS analysis. It is filed as ADME, organism-based. The note with it: in vivo. Summed up: (§1)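 Male BALB/c nude mice bearing s.c. HCT116 tumours (200-300 mm3), 20 per group. Single tail-vein dose of 5 mg/kg. Five mice per group killed at 0.5, 4, 8 and 24 h and heart-perfused with PBS. Tissues homogenized in saline (4 µL/mg) and precipitated with methanol containing paclitaxel internal standard. Prodrug, released DTX and free DTX measured by LC-MS/MS.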

For the next series, the system named is SW-620. Description: Cytotoxicity against human SW-620 cells assessed as reduction in cell viability after 72 hrs by MTT assay. The following applies: SW-620, 72 h. It is filed as functional, cell-based. Summed up: (§2)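 Cells seeded at 5000/well and precultured 1 day. HCT116 grown in McCoy's 5A + 10% FBS; SW620 and HEK293 in DMEM + 10% FBS; CCD18Co in DMEM + 15% FBS. Compounds from 0.1 M DMSO stocks were tested at 10^-10 to 10^-4 mol/L in sixplicate: HCT116 and HEK293 for 48 h, SW620 and CCD18Co for 72 h, at 37 °C, 5% CO2. MTT (5 mg/mL) added for 4 h, then A570 read; IC50 estimated.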
On the technique in general: Formazan colour is commonly taken as a measure of viable cells.

Series [3] in a line: Toxicity in BALB/c nude mouse xenografted with human HCT-116 cells assessed as reduction in body weight at 5 mg/kg, ip administered once for every 7 days for 14 days relative to control. It is filed as organism-based. Also on record: scale not given: the % may be the effect or the level left. The note with it: in vivo, 336 h, time 14 day. Summed up:
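HCT116 s.c. xenografts in male BALB/c nude mice, n = 6 per group. Dosing was ip once every 7 days for 2 weeks in DMSO/castor oil/ethanol/saline; vehicle controls got solvent. Body weight recorded every other day or every three days. Weight loss taken at day 14. Mean ± SD.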

A short description of series [4]: Drug uptake in BALB/c nude mouse xenografted with human HCT-116 cells assessed as drug level in lung at 5 mg/kg, iv measured up to 24 hrs by LC-MS/MS analysis. It is filed as ADME, organism-based. The note with it: in vivo. Summed up: as §1
Series [5] can be described thus: Apparent volume of distribution in Sprague-Dawley rat at 5 mg/kg, iv measured up to 72 hrs by LC-MS/MS analysis. It is filed as ADME, organism-based. The note with it: in vivo, read-out: Vz. Summed up:
(§3)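 Male SD rats (180-200 g), fasted 12 h with free water, n = 3 per group. Single tail-vein dose of 5 mg/kg in 0.5% DMSO/5% castor oil/5% ethanol/89.5% saline. Retro-orbital blood drawn 0.083-72 h with heparin. Plasma protein-precipitated with methanol containing paclitaxel internal standard, then analysed by LC-MS/MS. Parameters from non-compartmental analysis, mean ± SD. For the DTX group, parameters were calculated after converting dose to the molar equivalent of the prodrug.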

In series [6] the test system is HCT-116. Description: Cytotoxicity against human HCT-116 cells assessed as reduction in cell viability after 48 hrs by MTT assay. It is filed as functional, cell-based. The following applies: HCT-116, 48 h. Summed up:
as §2

Series [7] can be described thus: Toxicity in BALB/c nude mouse xenografted with human HCT-116 cells assessed as disordered myocardial fiber in heart at 5 mg/kg, ip administered once for every 7 days for 14 days by H and E staining based assay. It is filed as organism-based. The note with it: in vivo, 336 h, time 14 day. Summed up:
(§4)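 At the end of the 14-day ip xenograft study (HCT116, BALB/c nude), heart and liver were collected from vehicle and molar-equivalent dose groups. Tissues fixed in 10% formalin in PBS and stained with H&E. Liver examined at 400×, heart at 100×.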

Series [8] in a line: AUC (0 to t) in Sprague-Dawley rat at 5 mg/kg, iv measured up to 72 hrs by LC-MS/MS analysis. It is filed as ADME, organism-based. Also on record: route intravenous, dose 5 mg/kg, time <=72. The note with it: in vivo. Summed up: as §3
A short description of series [9]: Apparent clearance in Sprague-Dawley rat at 5 mg/kg, iv measured up to 72 hrs by LC-MS/MS analysis. The note with it: in vivo, 5 mg/kg, 72 h. It is filed as ADME, organism-based. Summed up: as §3
Series [10] can be described thus: Half life in Sprague-Dawley rat at 5 mg/kg, iv measured up to 72 hrs by LC-MS/MS analysis. It is filed as ADME, organism-based. The note with it: in vivo. Summed up:
as §3

A short description of series [11]: Toxicity in BALB/c nude mouse xenografted with human HCT-116 cells assessed as inflammatory cell invasion in heart at 5 mg/kg, ip administered once for every 7 days for 14 days by H and E staining based assay. It is filed as organism-based. The following applies: in vivo, 336 h, time 14 day. Summed up:
as §4

Another series concerns CCD-18Co. Description: Cytotoxicity against human CCD-18Co cells assessed as reduction in cell viability after 72 hrs by MTT assay. It is filed as cell-based. Summed up: as §2
A short description of series [12]: Drug uptake in BALB/c nude mouse xenografted with human HCT-116 cells assessed as drug level in heart at 5 mg/kg, iv measured up to 24 hrs by LC-MS/MS analysis. It is filed as ADME, organism-based. The following applies: in vivo. Summed up:
as §1

The test system of another series is HEK293. Description: Cytotoxicity against HEK293 cells assessed as reduction in cell viability after 48 hrs by MTT assay. The following applies: Homo sapiens, HEK293, 48 h. It is filed as cell-based. Summed up:
as §2

Series [13] in a line: Drug uptake in BALB/c nude mouse xenografted with human HCT-116 cells assessed as drug level in tumour at 5 mg/kg, iv measured up to 24 hrs by LC-MS/MS analysis. It is filed as ADME, organism-based, Neoplasm. The following applies: in vivo. Summed up: as §1
Series [14] in a line: Drug uptake in BALB/c nude mouse xenografted with human HCT-116 cells assessed as drug level in liver at 5 mg/kg, iv measured up to 24 hrs by LC-MS/MS analysis. It is filed as ADME, organism-based. The following applies: in vivo. Summed up:
as §1

Series [15] can be described thus: AUC (0 to infinity) in Sprague-Dawley rat at 5 mg/kg, iv measured up to 72 hrs by LC-MS/MS analysis. Also on record: route intravenous, dose 5 mg/kg, time <=72. The following applies: in vivo, 72 h. It is filed as ADME, organism-based. Summed up:
as §3

The nature of series [16]: Toxicity in ip dosed Kunming mouse measured for 14 days. It is filed as organism-based. The note with it: in vivo, time 14 day. Summed up: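 Healthy Kunming mice of both sexes, 20 ± 2 g, randomised into 5 groups of 10 matched for weight and size. Compound given once intraperitoneally at 400, 300, 250 or 150 mg/kg in formulation solvent (0.5% DMSO, 5% castor oil, 5% ethanol, 89.5% saline), 0.1 mL per 10 g; vehicle controls received solvent. Deaths recorded daily for 14 days; LD50 by Bliss method.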

Series [17] in a line: Toxicity in BALB/c nude mouse xenografted with human HCT-116 cells assessed as concentrated nucleus in liver at 5 mg/kg, ip administered once for every 7 days for 14 days by H and E staining based assay. It is filed as organism-based. The note with it: in vivo, 336 h, time 14 day. Summed up: as §4
Series [18] can be described thus: Drug uptake in BALB/c nude mouse xenografted with human HCT-116 cells assessed as drug level in spleen at 5 mg/kg, iv measured up to 24 hrs by LC-MS/MS analysis. It is filed as ADME, organism-based. The note with it: in vivo. Summed up: as §1
Series [19] can be described thus: MRT (0 to infinity) in Sprague-Dawley rat at 5 mg/kg, iv measured up to 72 hrs by LC-MS/MS analysis. The following applies: in vivo. It is filed as ADME, organism-based. Summed up: as §3
A short description of series [20]: Toxicity in BALB/c nude mouse xenografted with human HCT-116 cells assessed as necrosis in liver at 5 mg/kg, ip administered once for every 7 days for 14 days by H and E staining based assay. It is filed as organism-based. The note with it: in vivo, 336 h, time 14 day. Summed up:
as §4

As for `CC(=O)O[C@@]12CO[C@@H]1C[C@H](O)[C@@]1(C)C(=O)[C@H](O)C3=C(C)[C@@H](OC(=O)[C@H](O)[C@@H](NC(=O)OC(C)(C)C)c4ccccc4)C[C@@](O)([C@@H](OC(=O)c4ccccc4)[C@H]21)C3(C)C` [DOCETAXEL ANHYDROUS], the inhibition in vivo at 5 mg/kg in the series with HCT-116 [1] came out at 42.7%. Further, the Drug uptake entry in [2], in [4], in [12], in series [13], in series [14] and in series [18] was “Active” throughout. For the same molecule, the concentration for half-maximal inhibition (IC50) (as a rule, the concentration needed to halve the response being measured) in the series on SW-620 was 20 nM; in the series on HCT-116 [6], 3.5 nM; in the series on CCD-18Co it was 117000 nM; in the series on HEK293, 19700 nM. In addition, the Activity is 13% in series [3], “Toxic” in series [7], “Toxic” in series [11] and “Toxic” in [17]. In series [5], the Vd is 22.6 L/kg. In addition, the AUC(0-t) (usually exposure summed from dosing to a finite time, without extrapolation to infinity) at 72 h in series [8] was determined as 930 ng·h/mL. Further, the “CL(app)” value in [9] is 46 mL/min/kg. Moreover, the half-life (commonly the time in which the quantity being followed falls by half) in [10] was 5.75 h. For the same molecule, in series [15], the area under the curve (AUC) (usually concentration integrated over time) is 867 ng·h/mL. Moreover, the LD50 – broadly, the dose at which mortality reaches 50% – at 336 h in series [16] worked out at 74.1 mg/kg. For the same molecule, the MRT inf (usually a mean duration of stay, worked out from the concentration-time curve) in [19] amounted to 3.76 h.

Consider `CC(=O)O[C@@]12CO[C@@H]1C[C@H](O)[C@@]1(C)C(=O)[C@H](O)C3=C(C)[C@@H](OC(=O)[C@H](O)[C@@H](NC(=O)OC(C)(C)C(F)(F)F)c4ccccc4)C[C@@](O)([C@@H](OC(=O)c4cccc(F)c4)[C@H]21)C3(C)C`, for which the inhibition in vivo at 5 mg/kg with HCT-116 [1] is 41.9%. In addition, the half-maximal inhibitory concentration (IC50) was found to be 280 nM in the series with SW-620, 0.1 nM in the series with HCT-116 [6], 17100 nM with CCD-18Co and 360 nM in the series with HEK293. For the same molecule, the Activity is 9.5% in series [3], “Toxic” in series [7], “Toxic” in series [11] and “Toxic” in series [20].
